What all share (assay type): cell-based
Assay [1] concerns the target T1, Protein cereblon/von Hippel-Lindau disease tumor suppressor (Homo sapiens, UniProt P40337+Q96SW2). As to the kind of experiment: Protac activity at VHL/CRBN in human HeLa cells assessed as pVHL19 protein abundance at 1 uM after 24 hrs by Western blot analysis relative to DMSO. A digest of the protocol: (§1)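 HeLa cells seeded overnight, then exposed to 1 µM compound (0.1% v/v DMSO final) over a time course. Cells were DPBS-washed and RIPA-lysed with protease inhibitors and benzonase; equal protein was loaded. Immunoblots for CRBN and VHL isoforms were quantified against β-tubulin and reported relative to the averaged 0.1% DMSO vehicle.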

Assay [2] deals with T1, Protein cereblon/von Hippel-Lindau disease tumor suppressor. The assay can be described thus: Protac activity at VHL/CRBN in human HeLa cells assessed as pVHL19 protein abundance at 10 nM after 4 hrs by Western blot analysis relative to DMSO. In outline:
(§2)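 HeLa cells (5 × 10⁵, DMEM + 10% FBS, 37 °C, 5% CO₂, ≤30 passages) seeded overnight, then treated 4 h with compound at single or graded concentrations (0.1% v/v DMSO final). RIPA lysates equalised by Bradford; SDS-PAGE and anti-CRBN/anti-VHL immunoblots; bands normalised to β-tubulin and expressed as % of mean DMSO vehicle. DC₅₀ from fit of band intensity versus log[concentration].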

Assay [3] has the same target. The assay can be described thus: Protac activity at VHL/CRBN in human HeLa cells assessed as CRBN protein abundance at 1 uM after 4 hrs by Western blot analysis relative to DMSO. A digest of the protocol: as §1
For orientation: A western blot detects proteins with antibodies after separation by electrophoresis.

The target is the same in assay [4]. The assay can be described thus: Protac activity at VHL/CRBN in HEK293 cells assessed as pVHL30 protein abundance after 4 hrs by Western blot analysis relative to DMSO. A digest of the protocol: (§3)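 HEK293 cells (DMEM, 10% FBS, penicillin/streptomycin, L-glutamine; 37 °C, 5% CO2; ≤30 passages) seeded at 1 × 10⁶ per well overnight, then treated with compound at 0.1% v/v final DMSO. Cells were lysed in RIPA with protease inhibitors and benzonase, then clarified. Equal Bradford-quantified protein was immunoblotted for CRBN/VHL. Bands were normalised to β-tubulin and expressed as % of mean 0.1% DMSO vehicle.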

Assay [5] has the same target. The assay can be described thus: Protac activity at VHL/CRBN in human HeLa cells assessed as pVHL19 protein abundance after 4 hrs by Western blot analysis relative to DMSO. A digest of the protocol: as §2
The target is the same in assay [6]. The assay can be described thus: Protac activity at VHL/CRBN in human HeLa cells assessed as CRBN protein abundance after 4 hrs by Western blot analysis relative to DMSO. In outline: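 HeLa cells (DMEM, 10% FBS, penicillin/streptomycin, L-glutamine; 37 °C, 5% CO2) seeded at 5 × 10⁵ per well overnight, then treated in 0.1% v/v final DMSO. Cells were lysed in RIPA with protease inhibitors and benzonase, and equal protein was run on SDS-PAGE/nitrocellulose blots probed with anti-CRBN. Bands were normalised to β-tubulin and expressed relative to mean 0.1% DMSO vehicle.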

For assay [7] the target is unchanged. As to the kind of experiment: Protac activity at VHL/CRBN in human HeLa cells assessed as pVHL30 protein abundance at 1 uM after 24 hrs by Western blot analysis relative to DMSO. In outline: as §1
For assay [8] the target is unchanged. As to the kind of experiment: Protac activity at VHL/CRBN in human HeLa cells assessed as pVHL19 protein abundance at 1 uM after 4 hrs by Western blot analysis relative to DMSO. In outline:
as §1

Assay [9] has the same target. The assay can be described thus: Protac activity at VHL/CRBN in HEK293 cells assessed as pVHL19 protein abundance after 4 hrs by Western blot analysis relative to DMSO. A digest of the protocol:
as §3

Assay [10] shares this target. As to the kind of experiment: Protac activity at VHL/CRBN in human HeLa cells assessed as CRBN protein abundance at 1 uM after 24 hrs by Western blot analysis relative to DMSO. A digest of the protocol:
as §1

Assay [11] shares this target. The assay can be described thus: Protac activity at VHL/CRBN in HEK293 cells assessed as pVHL19 protein abundance at 1 uM after 24 hrs by Western blot analysis relative to DMSO. A digest of the protocol:
as §3

For assay [12] the target is unchanged. The assay can be described thus: Protac activity at VHL/CRBN in human HeLa cells assessed as pVHL30 protein abundance at 1 uM after 4 hrs by Western blot analysis relative to DMSO. A digest of the protocol: as §1
Assay [13] shares this target. The assay can be described thus: Protac activity at VHL/CRBN in HEK293 cells assessed as CRBN protein abundance at 1 uM after 24 hrs by Western blot analysis relative to DMSO. In outline:
as §3

The target is the same in assay [14]. The assay can be described thus: Protac activity at VHL/CRBN in human HeLa cells assessed as CRBN protein abundance at 10 nM after 4 hrs by Western blot analysis relative to DMSO. In outline: as §2
Assay [15] shares this target. As to the kind of experiment: Protac activity at VHL/CRBN in HEK293 cells assessed as CRBN protein abundance at 1 uM after 4 hrs by Western blot analysis relative to DMSO. In outline:
as §3

Assay [16] shares this target. The assay can be described thus: Protac activity at VHL/CRBN in HEK293 cells assessed as pVHL30 protein abundance at 1 uM after 4 hrs by Western blot analysis relative to DMSO. In outline:
as §3

For assay [17] the target is unchanged. As to the kind of experiment: Protac activity at VHL/CRBN in HEK293 cells assessed as pVHL19 protein abundance at 1 uM after 4 hrs by Western blot analysis relative to DMSO. A digest of the protocol: as §3
Assay [18] has the same target. As to the kind of experiment: Protac activity at VHL/CRBN in human HeLa cells assessed as pVHL30 protein abundance after 4 hrs by Western blot analysis relative to DMSO. A digest of the protocol: as §2
Assay [19] has the same target. As to the kind of experiment: Protac activity at VHL/CRBN in human HeLa cells assessed as induction of VHL degradation at 1 uM after 4 hrs by Western blot analysis. In outline:
as §2

For assay [20] the target is unchanged. The assay can be described thus: Protac activity at VHL/CRBN in HEK293 cells assessed as CRBN protein abundance after 4 hrs by Western blot analysis relative to DMSO. In outline: as §3
The target is the same in assay [21]. The assay can be described thus: Protac activity at VHL/CRBN in HEK293 cells assessed as pVHL30 protein abundance at 1 uM after 24 hrs by Western blot analysis relative to DMSO. In outline: as §3
Assay [22] shares this target. As to the kind of experiment: Protac activity at VHL/CRBN in human HeLa cells assessed as pVHL30 protein abundance at 10 nM after 4 hrs by Western blot analysis relative to DMSO. In outline:
as §2

Active and inactive are the calls of the source. The rule behind the calls is not given here.

T1 sequence (P40337 whole entry, looked up, canonical isoform): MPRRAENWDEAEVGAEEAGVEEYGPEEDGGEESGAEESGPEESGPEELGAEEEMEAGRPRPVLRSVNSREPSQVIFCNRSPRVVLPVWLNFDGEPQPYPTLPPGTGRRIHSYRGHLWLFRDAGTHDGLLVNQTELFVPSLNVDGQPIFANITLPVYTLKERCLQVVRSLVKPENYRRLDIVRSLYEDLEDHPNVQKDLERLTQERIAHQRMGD
T1 sequence (Q96SW2 whole entry, looked up, canonical isoform): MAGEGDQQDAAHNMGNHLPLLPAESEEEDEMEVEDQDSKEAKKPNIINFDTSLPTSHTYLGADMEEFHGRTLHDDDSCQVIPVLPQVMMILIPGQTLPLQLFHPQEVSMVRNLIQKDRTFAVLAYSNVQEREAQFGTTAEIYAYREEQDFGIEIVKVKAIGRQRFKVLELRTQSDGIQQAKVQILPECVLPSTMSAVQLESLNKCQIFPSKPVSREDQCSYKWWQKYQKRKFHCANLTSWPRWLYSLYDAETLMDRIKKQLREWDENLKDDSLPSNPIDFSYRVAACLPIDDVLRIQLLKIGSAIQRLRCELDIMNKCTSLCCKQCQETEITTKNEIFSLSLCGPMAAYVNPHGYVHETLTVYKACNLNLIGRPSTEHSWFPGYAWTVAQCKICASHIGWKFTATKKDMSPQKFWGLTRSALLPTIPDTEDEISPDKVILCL

As for `O=C1CCC(N2C(=O)c3cccc(NCCOCCOCCNc4cccc5c4C(=O)N(C4CCC(=O)NC4=O)C5=O)c3C2=O)C(=O)N1` (centres undefined), the Activity stood at 107% in [1]; 95% in [2]; 34% in assay [3]; 95% in [4]; 104% in [5]; 40% in [6]. Moreover, the Activity in assay [7] stood at 102%; in assay [8], 100%; in [9], 94%; in assay [10], 29%; in assay [11], 99%; in assay [12] it was 87%. Moreover, the Activity turned out to be 25% in assay [13]; 38% in [14]; 37% in assay [15]; 99% in [16]; 97% in [17]; 109% in assay [18]. The Activity is 52% in assay [20], 96% in assay [21] and 95% in [22]. In addition, in assay [19], the result was inactive.

Consider `Cc1ncsc1-c1ccc(CNC(=O)[C@@H]2C[C@@H](O)CN2C(=O)[C@@H](NC(=O)COCCOCCOCCOCCOCCOCC(=O)N[C@H](C(=O)N2C[C@H](O)C[C@H]2C(=O)NCc2ccc(-c3scnc3C)cc2)C(C)(C)C)C(C)C)cc1`, for which the Activity in [1] is 122%; in assay [2] it was 97%; in [3], 103%; in assay [4], 6%; in assay [5], 100%; in [6], 99%. Further, the Activity in [7] came to 11%; in [8], 97%; in [9], 95%; in [10] it was 118%; in assay [11] it was 99%; in [12] it was 1%. Further, the Activity worked out at 109% in [13]; 87% in assay [14]; 102% in [15]; 1% in assay [16]; 95% in [17]; 0% in [18]. In addition, the Activity in assay [20] is 100%; in [21] it was 3%; in assay [22] it was 0%. Moreover, in assay [19], the result was inactive.

The values are drawn from ChEMBL document CHEMBL4665633, “Cereblon versus VHL: Hijacking E3 ligases against each other using PROTACs” (Bioorg Med Chem, 2019).
